From the RNAGym collection of RNA variant scans (doi:10.1038/nmeth.2970)

B1: NELF-E aptamer (parent)
chain: CCCAACGACUGCCGAGCGAGAUUACGCUUGAGCGCCCCACUGAGGAUGCCCACGGGCGAUUGGGGCACGG

Variants of: B1
Assay: HiTS-RAP
Settings: with NELF-E (Drosophila)
Outline: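 Kd came from weighted Hill fits to the first binding curve, with intensities normalised to sequencing intensity and averaged per sequence, keeping only fits whose variance was below 1,000,000. That curve was imaged on an Illumina GAIIx flowcell, where sequenced aptamer DNA templates with a T7 promoter and ter site had been transcribed in situ by T7 RNA polymerase and halted by GST-Tus (30 minutes, 37°C). Before each image, clusters equilibrated for 30 minutes at room temperature with NELF-E-mOrange at 0.064 to 1000 nM in HEPES binding buffer.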
For C6G C12A, the Kd was 6.77 nM. U10G G18A gave a Kd of 5.37 nM. In the case of G11A U28C, the Kd is reported as 9.79 nM. For A8U C25G, the Kd was 6.83 nM. Variant U29G U61C has a Kd of 59.2 nM. C9G U10G showed a Kd of 5.46 nM. In the case of C17G G63U, the Kd is reported as 10.3 nM. A4G C27A showed a Kd of 5.54 nM. For A5G A19U, the Kd was 7.26 nM. C9G A24G gave a Kd of 5.84 nM. C13G U23G was tested, and the Kd was 5.29 nM. Work on A8G A24U yielded a Kd of 5.52 nM. Work on C6G C40U yielded a Kd of 70.3 nM. In the case of C13G U22G, the Kd is reported as 5.27 nM. Variant A5G A46G has a Kd of 15.3 nM. U10A U29C was tested, and the Kd was 5.24 nM. C6U U41C gave a Kd of 81.8 nM. In the case of U22C C57U, the Kd is reported as 2.92 nM. Variant A24C has a Kd of 5.86 nM. In the case of G11U G54A, the Kd is reported as 14.1 nM. For A5G G14U, the Kd was 6.38 nM. For C6U A21G, the Kd was 7.12 nM. Variant A8U C13A has a Kd of 7.3 nM. Work on A5G G56U yielded a Kd of 7.96 nM. For G11U G65A, the Kd was 5.5 nM. In the case of U10G U23A, the Kd is reported as 5.14 nM. C38U A39G was tested, and the Kd was 6.36 nM. With U29G G54U the Kd was 6.72 nM. G7U C13G gave a Kd of 5.83 nM. A8G G32A showed a Kd of 5.07 nM. In the case of C6A U10G, the Kd is reported as 5.78 nM. U22G G54A showed a Kd of 12.1 nM. C3U was tested, and the Kd was 5.55 nM. For G64U, the Kd was 7.29 nM. U23G U47A gave a Kd of 13.5 nM. G11C C12G showed a Kd of 5.71 nM. A15U U60C showed a Kd of 10.7 nM. In the case of C9G G63U, the Kd is reported as 10.3 nM. G11A U41C gave a Kd of 83.6 nM. In the case of A8U C51U, the Kd is reported as 10.8 nM. Variant G11U U29G has a Kd of 6 nM. Work on U23A A24G yielded a Kd of 6.07 nM. For C17G A67G, the Kd was 5.71 nM. Work on G14U A24G yielded a Kd of 6.51 nM. Work on A4G A59G yielded a Kd of 40 nM. U10C C12G was tested, and the Kd was 5.94 nM. U10G C37U was tested, and the Kd was 12.2 nM. In the case of U10G A52C, the Kd is reported as 5.8 nM. Work on G7A A39G yielded a Kd of 12.1 nM. For C9G G30U, the Kd was 6.64 nM. C33U was tested, and the Kd was 4.92 nM. In the case of U23G G30A, the Kd is reported as 4.6 nM. With G56A the Kd was 10.3 nM. Variant A4G C13U has a Kd of 4.78 nM. Variant A4U C38U has a Kd of 6.95 nM. A21G U22G gave a Kd of 5.72 nM. For C9G A21U, the Kd was 6.36 nM. For C9G G65U, the Kd was 7.11 nM. A8U C38U gave a Kd of 8.93 nM. Variant U10C C57U has a Kd of 4.92 nM. Work on G32C yielded a Kd of 4.57 nM. In the case of A5U, the Kd is reported as 5.66 nM. For G11U U23G, the Kd was 6.33 nM. C66U showed a Kd of 4.61 nM. G62U gave a Kd of 7.51 nM. For G11U U61A, the Kd was 41.1 nM. C17G U22G showed a Kd of 4.82 nM. G7U U28A showed a Kd of 5.51 nM. For A19G A31U, the Kd was 5.3 nM. Work on A5G A67G yielded a Kd of 6.71 nM. In the case of A4G G65A, the Kd is reported as 5.5 nM. C36U gave a Kd of 6.29 nM. Work on U23G A31G yielded a Kd of 6.72 nM. Work on A5U A67G yielded a Kd of 6.53 nM. G7U C35U gave a Kd of 8.9 nM. With A8G G20A the Kd was 5.52 nM. C6G G7A gave a Kd of 6.58 nM. For G14A U22G, the Kd was 5.03 nM. In the case of C12G A59G, the Kd is reported as 57.4 nM. C6G C27U was tested, and the Kd was 5.23 nM. G7A G63A showed a Kd of 14.4 nM. In the case of G30A A31G, the Kd is reported as 5.33 nM. For G16U G18A, the Kd was 7.17 nM. Work on G14U G56A yielded a Kd of 9.7 nM. A5U G20U was tested, and the Kd was 7.83 nM. A5U G20A showed a Kd of 6.68 nM. Work on U22G A43U yielded a Kd of 56.4 nM. Work on A4U G26U yielded a Kd of 4.31 nM. For U10G C33G, the Kd was 5.96 nM. With A4U G55A the Kd was 8.55 nM. A5G C50G showed a Kd of 6.45 nM. In the case of U28A, the Kd is reported as 4.43 nM. In the case of A4G G63A, the Kd is reported as 15.1 nM. In the case of A4G U41A, the Kd is reported as 73.6 nM. U22G U29G gave a Kd of 5.4 nM. With U10A A31U the Kd was 5.78 nM. Variant C9G C35G has a Kd of 7.59 nM. Work on C17U yielded a Kd of 4.56 nM. Work on C6G G30A yielded a Kd of 4.52 nM. Work on C9G A59G yielded a Kd of 64.3 nM. For G16U G30A, the Kd was 4.95 nM. In the case of A8U G54A, the Kd is reported as 11.3 nM. Variant C13G C53G has a Kd of 7.39 nM. For G11U A24U, the Kd was 5.45 nM. Work on U22G U41G yielded a Kd of 5.36 nM. Variant U22G U41C has a Kd of 74.5 nM. For C13G G14A, the Kd was 6.02 nM. A8G C12U showed a Kd of 5.09 nM. For A5U U22G, the Kd was 6.13 nM. Work on C12G G34A yielded a Kd of 7.36 nM. For U10G A43G, the Kd was 18.8 nM. In the case of C17G A19G, the Kd is reported as 5.02 nM. With G16U U29C the Kd was 6.55 nM. C13G C37U was tested, and the Kd was 10.3 nM. For G32A U41G, the Kd was 5.08 nM. In the case of G14U U22G, the Kd is reported as 6.53 nM. A4G A43G was tested, and the Kd was 22.2 nM. C9U U23G was tested, and the Kd was 5.63 nM. In the case of C6U G26A, the Kd is reported as 4.04 nM. For C9U U29G, the Kd was 5.3 nM. Work on C1A yielded a Kd of 4.94 nM. In the case of C12G G65U, the Kd is reported as 8.23 nM. U22G C66A gave a Kd of 4.13 nM. Variant G11A U23G has a Kd of 5.54 nM. In the case of C6G C53U, the Kd is reported as 4.15 nM. For G7U U61C, the Kd was 79 nM. Variant G14U G26A has a Kd of 5.3 nM. Variant A15U U29G has a Kd of 6.83 nM. With U23G C33A the Kd was 5.51 nM. Work on U41G U61A yielded a Kd of 34.9 nM. Work on A4G G7U yielded a Kd of 6.07 nM. Variant A4G G7A has a Kd of 6.95 nM. Variant A31G has a Kd of 6.92 nM. U22G G32U showed a Kd of 4.59 nM. U22G G32A was tested, and the Kd was 4.39 nM. In the case of C6G G54A, the Kd is reported as 12.5 nM. Variant A8U C12G has a Kd of 6.15 nM. With U29G U41G the Kd was 5.31 nM. G7U G16U gave a Kd of 7.06 nM. C17G U29C was tested, and the Kd was 4.96 nM. A5U G34A gave a Kd of 5.54 nM. For C53G, the Kd was 5.16 nM. Variant C12G G62U has a Kd of 10.8 nM. C9G C12G showed a Kd of 5.75 nM. A8G U10A gave a Kd of 5.37 nM. Work on A8G U10G yielded a Kd of 5.44 nM. In the case of C6G G34U, the Kd is reported as 5.79 nM. In the case of A4U U47A, the Kd is reported as 12.5 nM. U10G C49A showed a Kd of 20.2 nM. U10A G16U was tested, and the Kd was 5.86 nM. Variant U41A has a Kd of 73.7 nM. For A4G A52G, the Kd was 4.59 nM. G7U A21U gave a Kd of 5.79 nM. U10A C13G was tested, and the Kd was 5.83 nM. With A4G U29G the Kd was 5.5 nM. In the case of A4G U29A, the Kd is reported as 5.44 nM. U22G G55C gave a Kd of 7.26 nM. Work on C12G C13G yielded a Kd of 5.01 nM. C6U C25G was tested, and the Kd was 7.85 nM. Work on G16U A52G yielded a Kd of 4.81 nM. U47C showed a Kd of 9.59 nM. G69A was tested, and the Kd was 4.82 nM. A15U U22G showed a Kd of 6.74 nM. For G14A A67G, the Kd was 5.51 nM. For C13G G48U, the Kd was 6.97 nM. In the case of A4G C9A, the Kd is reported as 6.66 nM. A5G G11A showed a Kd of 6.61 nM.
